Assay results from paper PMC3548935 (Cancer research, 2012).

Columns and labels:
[1] = tested on: orthotopic 4T1 breast tumors; assay: Tumor treatment study, orthotopic 4T1 breast tumors; assay type: in vivo, mouse; conditions: DOX 3 mg/kg + 4 µmol/kg iNGR i.v. every other day
[2] = tested on: 4T1 tumors; conditions: no penetrating peptide; cited from earlier work
[3] = tested on: tumors; conditions: cited from earlier work
[4] = biological target: NRP-1 (Homo sapiens, UniProt O14786); assay: Dose-dependent binding of phage to purified NRP-1; conditions: phage-displayed peptide, Fig. 1E; for Phage binding to immobilized NRP-1: anti-T7 phage antibody / HRP detection
Outline: (§1)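 Peptide-displaying T7 phage was added over a range of phage amounts to purified NRP-1 or NRP-2 protein. Bound phage was detected with a rabbit anti-T7 phage antibody followed by an HRP-labeled goat anti-rabbit secondary antibody.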

[5] = biological target: T1, NRP-2 (Homo sapiens, UniProt O60462); assay: Dose-dependent binding of phage to purified NRP-2; conditions: phage-displayed peptide, Fig. 1F; for Phage binding to immobilized NRP-2: anti-T7 phage antibody / HRP detection
T1 sequence (O60462 21-931): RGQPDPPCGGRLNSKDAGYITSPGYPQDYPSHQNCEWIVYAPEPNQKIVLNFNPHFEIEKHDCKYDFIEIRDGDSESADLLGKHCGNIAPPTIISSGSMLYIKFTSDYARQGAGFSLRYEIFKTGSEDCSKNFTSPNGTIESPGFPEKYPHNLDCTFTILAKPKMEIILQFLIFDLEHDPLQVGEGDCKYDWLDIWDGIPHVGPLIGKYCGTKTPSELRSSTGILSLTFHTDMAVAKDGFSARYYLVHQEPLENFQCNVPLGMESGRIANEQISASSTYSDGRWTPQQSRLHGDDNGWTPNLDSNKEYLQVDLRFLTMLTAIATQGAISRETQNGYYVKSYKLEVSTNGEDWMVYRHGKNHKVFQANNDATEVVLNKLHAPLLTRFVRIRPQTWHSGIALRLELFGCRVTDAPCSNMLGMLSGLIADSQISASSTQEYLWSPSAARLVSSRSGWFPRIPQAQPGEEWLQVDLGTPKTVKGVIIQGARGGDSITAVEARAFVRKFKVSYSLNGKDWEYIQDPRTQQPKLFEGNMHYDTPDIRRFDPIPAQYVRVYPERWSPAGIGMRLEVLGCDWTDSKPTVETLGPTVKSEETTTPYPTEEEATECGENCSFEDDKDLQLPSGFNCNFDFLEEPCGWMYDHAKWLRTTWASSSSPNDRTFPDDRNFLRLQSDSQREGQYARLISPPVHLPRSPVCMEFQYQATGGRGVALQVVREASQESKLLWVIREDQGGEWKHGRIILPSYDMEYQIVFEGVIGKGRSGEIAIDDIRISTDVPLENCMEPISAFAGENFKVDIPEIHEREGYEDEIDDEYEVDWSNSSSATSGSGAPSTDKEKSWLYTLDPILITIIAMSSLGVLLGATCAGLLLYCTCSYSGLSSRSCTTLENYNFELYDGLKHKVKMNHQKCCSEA
Outline: as §1

[6] = tested on: HUVECs; assay: Mass spectrometry of peptide inside HUVECs after incubation with FAM-peptide; assay type: cell-based, human; conditions: Fig. S4

NRP-1, sequence (O14786 22-923): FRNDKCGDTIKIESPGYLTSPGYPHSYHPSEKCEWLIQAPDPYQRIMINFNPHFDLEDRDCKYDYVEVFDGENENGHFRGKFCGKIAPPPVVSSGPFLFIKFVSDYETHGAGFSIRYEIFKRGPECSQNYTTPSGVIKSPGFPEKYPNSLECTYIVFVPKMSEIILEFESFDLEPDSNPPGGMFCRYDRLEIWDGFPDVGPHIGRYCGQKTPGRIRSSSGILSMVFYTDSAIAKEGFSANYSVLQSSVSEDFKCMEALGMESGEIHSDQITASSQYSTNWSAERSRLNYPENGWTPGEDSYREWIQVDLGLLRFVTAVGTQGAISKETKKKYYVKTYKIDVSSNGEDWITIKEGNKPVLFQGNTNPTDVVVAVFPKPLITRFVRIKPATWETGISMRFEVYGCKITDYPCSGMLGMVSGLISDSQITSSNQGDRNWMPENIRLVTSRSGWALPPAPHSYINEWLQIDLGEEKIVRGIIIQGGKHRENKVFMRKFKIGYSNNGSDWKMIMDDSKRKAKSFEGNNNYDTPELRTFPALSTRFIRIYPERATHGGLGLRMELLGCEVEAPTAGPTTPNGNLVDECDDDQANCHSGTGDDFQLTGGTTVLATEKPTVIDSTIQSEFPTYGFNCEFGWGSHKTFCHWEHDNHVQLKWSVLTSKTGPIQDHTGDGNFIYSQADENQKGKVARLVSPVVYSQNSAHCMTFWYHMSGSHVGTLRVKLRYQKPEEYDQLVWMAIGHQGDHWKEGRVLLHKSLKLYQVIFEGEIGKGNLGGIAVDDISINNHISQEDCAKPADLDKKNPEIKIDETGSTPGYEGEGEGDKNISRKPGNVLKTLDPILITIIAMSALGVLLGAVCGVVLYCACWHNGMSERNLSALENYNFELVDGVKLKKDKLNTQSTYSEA

Compound: COc1cccc2c1C(=O)c1c(O)c3c(c(O)c1C2=O)C[C@@](O)(C(=O)CO)C[C@@H]3O[C@H]1C[C@H](N)[C@H](O)[C@H](C)O1 [Doxorubicin, doxorubicin]
- Efficacy of doxorubicin given together with iNGR [1]: significantly more efficacious than the drug alone

Compound: CGKRK
- Tumor homing and extravasation of NWs coated with the peptide [2]: brings the NWs to tumor vessels, but does not trigger extravasation

Compound: CGNKRTRGC [LyP-1]
- Tumor penetration [3]: penetrates into tumors through the CendR/NRP mechanism

Compound: CRGDK [iRGDt]
- Phage binding to immobilized NRP-1 [4]: bound to the NRPs
- Phage binding to immobilized NRP-2 [5]: bound to the NRPs

Compound: CRNGR [iNGRt]
- Phage binding to immobilized NRP-1 [4]: bound to the NRPs
- Affinity for NRP-1 compared with iRGDt [4]: higher affinity
- Phage binding to immobilized NRP-2 [5]: bound to the NRPs
- Affinity for NRP-2 compared with iRGDt [5]: higher affinity

Compound: FAM-CNGRC
- Peptide present inside HUVECs after incubation with FAM-peptide [6]: did not penetrate into the cells
